Screens (PubChem BioAssay)
Most compounds without a hit are left out; they make up all but 3.5% or so of the library.
MrgX1 agonist: human MrgX1 receptor agonism, primary screen; Q96LB2; MrgX1-HEK293 cells, Fluo-4 calcium fluorescence, agonist mode; active compounds read high; B-score at 10 µM; hit rate 0.44% among 310,000; AID 588627;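 active = calcium response B-score plate-corrected fluorescence ratio at least 3 library SD, with starting fluorescence B-score inside 5 SD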
Target sequence (Q96LB2 whole entry, looked up): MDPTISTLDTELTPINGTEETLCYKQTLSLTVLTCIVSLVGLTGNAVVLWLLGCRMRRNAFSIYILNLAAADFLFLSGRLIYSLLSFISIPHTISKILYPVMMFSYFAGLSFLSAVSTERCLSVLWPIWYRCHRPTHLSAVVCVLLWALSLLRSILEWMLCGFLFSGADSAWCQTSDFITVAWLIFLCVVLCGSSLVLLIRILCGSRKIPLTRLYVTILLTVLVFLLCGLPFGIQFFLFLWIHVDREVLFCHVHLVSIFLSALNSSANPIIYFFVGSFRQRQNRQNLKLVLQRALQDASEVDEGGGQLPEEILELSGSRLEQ
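times = overnight plating, then 30 min 37 °C plus 30 min room-temperature dye loading | assay system = stable human MrgX1 HEK293 cell line | input = fifteen thousand cells per well | signal = kinetic calcium dye fluorescence, Fluo-4 NW | dosing = compound delivered in addition one of three | read-out = B-scored fluorescence response ratio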
MrgX1 PAM: allosterically activates human MrgX1 receptor signaling; Q96LB2; hit rate 0.63% among 310,000; B-score at 10 µM; MrgX1-HEK293, Fluo-4 calcium flux, FDSS; active compounds read high;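 active = plate-corrected calcium response at least 3 library SD above typical, normal starting fluorescence, not activating the receptor alone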;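 also: compound read alongside a low EC10 to EC30 dose of BAM8-22 agonist; peak minus trough fluorescence over baseline measured at the second addition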
RGS4 block: human RGS4 inhibition. HEK293 M3R/RGS4 inducible, Fluo-4 calcium flux; active compounds read high; triggered by carbachol at its EC20. B-score at 10 µM. hit rate 0.45% among 310,000. AID 463165;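 active = B-score, a plate-corrected calcium signal, over three deviations above library mean, with baseline fluorescence within five deviations of library mean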;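 also: RGS4 expression induced by doxycycline in cells with stable M3 receptor; B-score is computed from the integrated fluorescence ratio over baseline after carbachol; higher B-score means a larger calcium signal and so more RGS4 inhibition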
Target sequence (P49798 whole entry, looked up): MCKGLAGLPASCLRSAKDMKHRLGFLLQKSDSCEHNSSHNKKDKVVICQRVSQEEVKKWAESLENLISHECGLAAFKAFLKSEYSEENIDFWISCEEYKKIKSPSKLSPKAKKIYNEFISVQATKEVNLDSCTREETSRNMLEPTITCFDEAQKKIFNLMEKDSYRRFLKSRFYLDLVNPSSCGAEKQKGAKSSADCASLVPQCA
MrgX1 antag: antagonists of human MrgX1 receptor; hit rate 1.3% among 310,000; AID 588676; MRGX1-HEK293 calcium flux, Fluo-4, BAM8-22 antagonism; active compounds read low; Q96LB2; B-score at 10 µM;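 active = calcium-response B-score plate-corrected more than 3 library SD below zero, starting fluorescence within 5 deviations, no agonist response on first addition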;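 also: peak minus trough fluorescence over baseline after final BAM8-22 challenge near maximal dose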
RGS4 pot: RGS4 potentiation or activation; hit rate 0.92% among 310,000; HEK293 M3R/inducible RGS4, carbachol calcium flux Fluo4; active compounds read low; AID 463111; B-score at 10 µM;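 active = B-score of the integrated calcium signal more than 4 SD below the library mean, with starting fluorescence not abnormally high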;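 also: negative B-score means reduced calcium response which marks RGS4 activation or potentiation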
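System: HEK293 FlpIn-TREx cells, stable M3R, doxycycline-inducible RGS4. Timing: overnight RGS4 induction, 30 min dye load 37 °C, 20 min compound RT. Also added: carbachol, ECmax concentration. Measured by: Fluo4 fluorescence kinetic imaging of calcium. Evaluation: integrated calcium ratio converted to B score.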
MrgX1 antag conf: human MrgX1 receptor antagonism, re-confirmation screen | MrgX1-HEK293, BAM8-22 calcium flux, Fluo-4; active compounds read low | hit rate 19% among 2,300 | shares compounds with MrgX1 antag | AID 602420 | remaining BAM8-22 calcium response % of control (active compounds read low), % at 10 µM;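 active = remaining agonist calcium response no higher than 100% minus 3 SD of agonist-only control wells, with starting fluorescence near control levels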;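 also: agonist BAM8-22 given at a near maximal EC90 to ECmax level; peak minus minimum fluorescence divided by baseline after agonist addition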
HEK293 Ca flux: counter-screen for MrgX1 antagonists: effect in parental HEK293 cells; AID 624111; hit rate 2% among 4,000; Fluo-4 calcium fluorescence, FDSS; shares compounds with MrgX1 antag; fluorescence ratio F(max-min)/F0 at 10 µM;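 active = duplicate-averaged calcium fluorescence ratio at least three times the standard deviation of buffer wells, a nonspecific response in parental cells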
HEK293 Ca counter: counter-screen for MrgX1 allosteric activators: effect in parental HEK293 cells | shares compounds with MrgX1 antag | hit rate 0.4% among 4,000 | parental HEK293 calcium flux, Fluo-4 fluorescence ratio; active compounds read high | fluorescence ratio F(max-min)/F0 at 10 µM;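 active = calcium fluorescence ratio, averaged over duplicates, at least 3 SD of the buffer-well ratio, meaning a nonspecific response in receptor-free cells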;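 also: untransfected parental HEK293 lacking MrgX1 used as counterscreen for MrgX1 allosteric activators; fluorescence change taken during the second addition on a kinetic imager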
HEK293 Ca cntr2: MrgX1 activator counter-screen hit in parental HEK293 cells; shares compounds with MrgX1 antag; Fluo-4 calcium fluorescence (FDSS); active compounds read high; fluorescence ratio F(max-min)/F0 at 10 µM; hit rate 8.7% among 4,000; AID 624115;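 active = calcium fluorescence ratio at least three times the spread of buffer wells, meaning a non-specific response in parental cells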
Large screens that a line does not name were inactive (follow-up assays come after a bar, where shown).

Cc1nnc(SCC(=O)Nc2cc(-c3cc(C)c(C)cc3C)nn2-c2ccccc2)s1	none
Cc1cc(C(=O)COc2ccccc2[N+](=O)[O-])c(C)n1C1CC1	none
COCCn1c(C)cc(C(=O)CSc2ncn[nH]2)c1C	MrgX1 antag -5.1 | MrgX1 antag conf inactive | HEK293 Ca flux inactive | HEK293 Ca counter inactive | HEK293 Ca cntr2 inactive
COc1ccccc1CNC(=O)C1CCC1	MrgX1 antag -7.9 | MrgX1 antag conf 82% | HEK293 Ca flux inactive | HEK293 Ca counter inactive | HEK293 Ca cntr2 inactive
COc1ccc(Cl)cc1NC(=O)CN(C)C(=O)Cc1ccsc1	MrgX1 antag -6.8 | MrgX1 antag conf inactive | HEK293 Ca flux inactive | HEK293 Ca counter inactive | HEK293 Ca cntr2 inactive
CCC(Cc1ccccc1)NS(=O)(=O)c1c(C)nc2sccn2c1=O (stereo unspecified)	none
O=C(O)CC1SC(=O)N(CC(=O)c2ccccc2)C1=O (stereo unspecified)	none
COc1ccc(CNC(=O)COC(=O)Cc2ccsc2)cc1	MrgX1 antag -4.5 | MrgX1 antag conf inactive | HEK293 Ca flux inactive | HEK293 Ca counter inactive | HEK293 Ca cntr2 inactive
COc1ccccc1C(=O)NCC(=O)NCc1cc(=O)n(C)c(=O)n1C	none
CCOC(=O)c1cnc(Nc2nc3ccccc3o2)nc1CSc1nnc(C)s1	MrgX1 antag -5.27 | MrgX1 antag conf inactive | HEK293 Ca flux inactive | HEK293 Ca counter inactive | HEK293 Ca cntr2 inactive
Cc1cc(NC(=O)CSCC(=O)OC(C)C(=O)c2cc(C)c(C)cc2C)no1 (stereo unspecified)	none
COc1ccc(-c2c(C#N)c(N)nc3c2c(=O)n(C)c(=O)n3C)cc1Cl	MrgX1 antag -8.3 | MrgX1 antag conf inactive | HEK293 Ca flux inactive | HEK293 Ca counter inactive | HEK293 Ca cntr2 inactive
Cc1cc2nnc(SCC(=O)NCC(c3ccccc3)N(C)C)n2c2ccccc12 (stereo unspecified)	none
CCOC(=O)c1cccc(C(=O)Nc2nc3ccc(OC)cc3s2)n1	MrgX1 antag -5 | MrgX1 antag conf inactive | HEK293 Ca flux inactive | HEK293 Ca counter inactive | HEK293 Ca cntr2 inactive
CC(C)C(=O)NCC(c1ccc2c(c1)OCO2)N1CCOCC1 (stereo unspecified)	none
CC(=O)N1CCN(c2nc(-c3cccs3)nc3ccccc23)CC1	MrgX1 antag -4.7 | MrgX1 antag conf inactive | HEK293 Ca flux inactive | HEK293 Ca counter inactive | HEK293 Ca cntr2 inactive
COC(=O)CCC(=O)N1CCC(CCC(=O)NCc2ccc(F)cc2)CC1	none
N#CCSc1nc2ccccc2c(=O)n1C1CCCCC1	none
COC(=O)c1cccc(S(=O)(=O)N2CCCC2)c1	MrgX1 antag -5.9 | MrgX1 antag conf inactive | HEK293 Ca flux inactive | HEK293 Ca counter inactive | HEK293 Ca cntr2 inactive
CN1C(=O)NC(c2cccc(F)c2)C2=C1CC(C)(C)CC2=O (stereo unspecified)	none
COCCNc1nnc(SCC(=O)NC(=O)c2ccccc2)s1	none
COc1cc(/C=C2/C(C)=C(C#N)c3nc(N)c(C#N)c(C)c32)ccc1OCC(=O)O	none
COC(=O)C1=C(C)OC(N)=C(C#N)C1c1cc2cc(C)ccc2nc1Cl (stereo unspecified)	none
O=C(Cc1ccc2ccccc2c1)Nc1ccccc1Br	none
CN=Cc1cc(-c2ccccc2)sc1O	MrgX1 antag -6.16 | MrgX1 antag conf inactive | HEK293 Ca flux inactive | HEK293 Ca counter inactive | HEK293 Ca cntr2 inactive
COc1ccc(N=Cc2oc3ccc4ccccc4c3c2O)cc1	MrgX1 antag -5.08 | MrgX1 antag conf 51.2% | HEK293 Ca flux inactive | HEK293 Ca counter inactive | HEK293 Ca cntr2 inactive
